Reference: ChEMBL document CHEMBL1649161, “Pharmacokinetics of EDP-420 after ascending single oral doses in healthy adult volunteers” (Antimicrob Agents Chemother, 2009)

What was measured:
[1] = Apparent oral clearance in healthy human plasma at 800 mg, po administered as single dose measured after 120 hrs; type: ADME, organism-based
Procedure, shortened: (§1)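 Single oral suspension dose in fasted healthy adults (6 per group). Plasma was collected to 120 h and measured by LC-MS/MS (1–1,000 ng/ml). Apparent oral clearance was dose divided by AUC0-∞ (noncompartmental, linear-up/log-down trapezoid extrapolated with Clast/λz); the mean was reported.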

[2] = Apparent oral clearance in healthy human plasma at 1200 mg, po administered as single dose measured after 120 hrs; type: ADME, organism-based; procedure, shortened: as §1
[3] = Renal clearance in healthy human at 100 mg, po administered as single dose measured after 48 hrs; type: ADME, organism-based, Kidney; conditions: in vivo, read-out: CL_renal (converted)
Procedure, shortened: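 Healthy adults (6 active per dose) got a single oral suspension dose after an 8-h fast, with food withheld 4 h. Urine over 0–48 h in intervals and serial EDTA plasma were assayed by validated LC-MS/MS, with plasma calibration from 1 to 1,000 ng/ml. CLR = Ae0-48 (urine volume × concentration summed) divided by plasma AUC0-48.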

Homo sapiens = assay: Toxicity in healthy human assessed as incidence of adverse events at 100 to 1200 mg, po administered as single dose; type: organism-based; conditions: in vivo
Procedure, shortened: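 Randomized, double-blind, placebo-controlled single ascending dose study with eight subjects per group (6 drug, 2 placebo of microcrystalline cellulose). Subjects were fasted before dosing. Safety labs were done at 120 h, with a full chemistry panel also at 72 and 96 h for the top dose. Final evaluation on day 8–10, with adverse events recorded.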

CC[C@H]1OC(=O)[C@H](C)C(=O)[C@H](C)[C@@H](O[C@@H]2O[C@H](C)C[C@H](N(C)C)[C@H]2O)[C@@]2(C)C[C@@H](C)/C(=N\C(C)=O)[C@H](C)[C@@H](OC/C(=N\OCc3ccc(-n4cccn4)nc3)CO2)[C@]1(C)O [MODITHROMYCIN]
CL/F [1]: 393 mL/min
CL/F [2]: 523 mL/min
CL renal at 48 h [3]: 46.3 mL/min
Activity (Homo sapiens): 16.7%
